Source: PubChem BioAssay
ATG4B inhibitor – ATG4B (human) cysteine protease inhibition | Q9Y4P1 | inhibition, % at 8.33 µM | 0.51% of 340,000 active | ATG4B cleavage of LC3-PLA2, NBD-HPC fluorescence, 1 h; in the data active = inhibition above about 40%
TCR-CD3 inh – blocks the human TCR-CD3 interaction; 0.37% of 360,000 active; inhibition, % at 9.4 µM; TAMRA-labeled TCR probe fluorescence, biochemical; in the data active = inhibition above about 19%;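 note: recombinant mutant TCR 2C K166C tagged with TAMRA read by polarization; 0% = receptor in buffer alone and 100% = receptor with positive control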
mABHD4 FP – inhibitors of mouse ABHD4. purified mABHD4, FP-Rh probe fluorescence polarization. inhibition, % at 8.92 µM. 0.54% of 370,000 active;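 active = inhibition exceeding the mean over every tested compound plus 3 SD, cut at about 30% in these data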;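 note: 0% = plate median of compound wells and 100% = S159A mutant with DMSO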
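Test system: mABHD4 protein; Read-out basis: % inhibition; Incubation: 45 min + 60 min at 25 °C; Repeats: single replicate; Technique: fluorescence polarization with parallel and perpendicular emission, 525/598 nm; Compound: 8.92 µM, single dose; Benchmarks: full inhibition S159A mutant plus DMSO, zero as sample-well median.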
PRMT1 inh – blocks human protein arginine methyltransferase 1; 1.3% of 370,000 active; recombinant PRMT1, activity-based probe fluorescence polarization; AID 652257; inhibition, % at 2.79 µM;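 active = inhibition above about 21% made by adding two undisclosed values, limit read from the data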
Target sequence (Q99873 whole entry, looked up): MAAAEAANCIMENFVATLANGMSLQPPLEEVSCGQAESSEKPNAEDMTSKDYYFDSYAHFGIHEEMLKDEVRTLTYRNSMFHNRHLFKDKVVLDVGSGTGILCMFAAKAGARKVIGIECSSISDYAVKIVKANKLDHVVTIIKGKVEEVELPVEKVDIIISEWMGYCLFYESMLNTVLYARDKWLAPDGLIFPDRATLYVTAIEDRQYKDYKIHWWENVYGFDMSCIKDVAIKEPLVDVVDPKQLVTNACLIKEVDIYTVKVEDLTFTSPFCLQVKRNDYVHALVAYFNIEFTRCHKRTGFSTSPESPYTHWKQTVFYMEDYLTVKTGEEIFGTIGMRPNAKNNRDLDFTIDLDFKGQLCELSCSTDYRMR
HTRA1 inh – blocks human HTRA1 serine peptidase; Q92743; recombinant HTRA1, FP-rhodamine activity-based probe, fluorescence polarization; inhibition, % at 5.96 µM; 0.5% of 340,000 active; in the data active = inhibition above about 36%;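 note: 0% = enzyme with DMSO and 100% = wells lacking enzyme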
SIAE primary – blocks human sialic acid acetylesterase | 0.69% of 370,000 active | Q9HAT2 | SIAE FP-Rh probe binding, fluorescence polarization | inhibition, % at 9.66 µM | AID 1053197;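 active = inhibition above a cutoff: mean of compounds within the control limits plus 3 SD of those, cut at about 17% in these data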;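 note: 0% = plate median of compound wells and 100% = probe without SIAE protein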
* marks the source's active call; other numbers are inactive results; . = no result shown. Compounds with a hit are over-represented: about 2.9% of the library has one in this group of screens.

SMILES | ATG4B inhibitor | TCR-CD3 inh | mABHD4 FP | PRMT1 inh | HTRA1 inh | SIAE primary
Cc1ccccc1N1CCN(C(=O)CN2C(=O)CC(C)(C)S(=O)(=O)c3ccccc32)CC1 | . | . | 4 | 0 | . | -3
O=C(NCCc1ccccc1F)c1ccc2c(c1)ncn2C1CCCCC1 | . | . | -3 | 5 | . | -3
CCOC(=O)c1c(NC(=O)CC2Sc3ccc(C(F)(F)F)cc3NC2=O)sc(C)c1C (centres undefined) | 1 | -2 | 0 | -3 | 2 | 11
COc1ccc2c(c1)CCc1sc(NC(=O)c3ccco3)nc1-2 | 1 | . | . | . | 0 | .
COC(=O)[C@@]12CCCCC=C1N(CCc1ccc(Cl)cc1)C(=O)[C@H]2CC(=O)NCC1CCCCC1 | . | . | -3 | -9 | . | -4
COc1ccc(N=Cc2cc(Cc3ccccc3Cl)cc([N+](=O)[O-])c2O)cc1OC | 94* | . | . | . | 12 | .
COc1ccc(CCNC2CC(=O)N(C)C2=O)cc1OC (centres undefined) | -3 | 1 | 8 | 6 | -7 | -2
O=Cc1ccc(Sc2nnc(-c3ccccc3)o2)c([N+](=O)[O-])c1 | 49* | . | . | . | -14 | .
O=C(Nc1ccc(F)cc1F)c1cc(-c2ccco2)nc2ccccc12 | 4 | -1 | -11 | 23* | -26 | -9
CCOC(=O)C1=C(C)N=c2s/c(=C\c3ccc(OCC(=O)O)c(OC)c3)c(=O)n2C1c1ccc(OC)cc1 (centres undefined) | 14 | -2 | -35 | 32* | -20 | -15
COc1cc(/C=C2\SC(c3ccc(C)cc3)=NC2=O)ccc1O | -21 | -10 | -1 | 29* | 23 | -5
Nc1ccc(S(=O)(=O)c2cc(O)c3ccccc3c2O)cc1 | -5 | 6 | 48* | 24* | 19 | 1
Oc1cc(NCCN2CCOCC2)cc2cccnc12 | -8 | 11 | 16 | 21* | 8 | 6
N#CC(c1nc2ccccc2nc1N1CCOCC1)S(=O)(=O)c1ccccc1 (centres undefined) | -7 | -10 | -3 | 8 | 4 | 3
O=C(NCc1ccccc1)OCCCN1C(=O)CCC12CCCCC2 | . | . | 3 | 1 | . | 3
O=C1CC(SCc2nc3ccccc3[nH]2)C(=O)N1c1cccc(Cl)c1 (centres undefined) | -4 | -7 | -14 | 31* | -9 | -14
Cc1cc(C)cc(C(=O)OCCN2CCN(C3CN(Cc4cn(Cc5ccccc5F)nn4)S(=O)(=O)C3)CC2)c1 (centres undefined) | . | . | -3 | -1 | . | -1
COC(=O)[C@H]1C[C@@]2(C)c3ccccc3N(S(=O)(=O)c3ccccc3)[C@H]2N1 | . | . | 1 | -6 | . | 0
Fc1ccc(-c2n[nH]c(=S)n2N=Cc2ccc(OCc3ccccc3)cc2)cc1 | . | . | -9 | 15 | . | -1
COc1ccccc1OC(=O)CCc1nc2ccccc2s1 | -5 | 7 | 1 | 22* | 7 | 3
COc1ccc(OC)c(S(=O)(=O)N2CCC(C(=O)NCc3cccs3)CC2)c1 | . | . | -4 | -5 | . | 6
O=[N+]([O-])c1ccccc1S(=O)(=O)N1CCN(Cc2cc3c(cc2O)OCO3)CC1 | -1 | 6 | 6 | 15 | -7 | 3
C=C1C(=O)c2sccc2C(c2ccc(OC)c(OC)c2)C1COC(C)=O (centres undefined) | 5 | -9 | -5 | 24* | -1 | 1
COC(=O)C1CN(Cc2cn(CCOC(C)=O)nn2)CCS(=O)(=O)N1Cc1ccc(Cl)cc1 (centres undefined) | . | . | 1 | 4 | . | -8
O=C(NCCc1ccccc1)OCc1cn(Cc2cccc(F)c2F)nn1 | . | . | 0 | -2 | . | 1
SMILES | ATG4B inhibitor | TCR-CD3 inh | mABHD4 FP | PRMT1 inh | HTRA1 inh | SIAE primary
COC(=O)c1ccc2c(=O)n(CCN3CCOCC3)c(SCC(=O)Nc3ccccc3OC)nc2c1 | . | -2 | 0 | 7 | 6 | 3
O=C(CN1CCN(c2ccc(O)cc2)CC1)Nc1ccc2c(c1)OCCO2 | -12 | -6 | 21 | 24* | 5 | 9
COc1cccc(OCc2cc(/C=N/Nc3ccc(C(=O)O)cc3)ccc2OC)c1 | -2 | 0 | 34* | 10 | -61 | 3
COC(=O)C1CCCCN1C(=O)c1ccc2oc(Cc3ccccc3)nc2c1 (centres undefined) | 4 | -6 | -1 | 2 | -1 | -4
CCn1cc(C(=O)Nc2ncccc2O)c(=O)c2cc(F)c(N3CCN(C(=O)c4ccco4)CC3)cc21 | -1 | 20* | 7 | 0 | 16 | 4
Cc1ccc(Cn2cc(COC(=O)N3CCCC3)nn2)cc1 | . | . | 1 | 1 | . | 10
O=C1CSC(=S)N1N=C1CCCCCC1 | 6 | 8 | 6 | 23* | 2 | -3
CC(CCC(C)C(C)(C)C)[C@@H]1CC[C@H]2C3C[C@H](OS(O)(=S)=S)[C@H]4C[C@H](OS(O)(=S)=S)[C@@H](OS(O)(=S)=S)C[C@]4(C)[C@H]3CC[C@]12C (some centres undefined) (tested in a mixture with another compound) | 84* | . | . | . | -137 | .
Cc1nc2c(=O)[nH]c(=S)n(C)c2nc1C | 5 | -4 | 8 | 23* | 3 | -3
COc1ccc(Nc2nnc(-c3ccc4c(c3)OCO4)o2)cc1 | . | 2 | 6 | 24* | . | 0
COc1ccccc1OCc1ccc(C(=O)NC(C)(C)C)o1 | -1 | -5 | 1 | 0 | 0 | -1
COc1ccc(O)c(/C=N/c2sc(C)c(C)c2C#N)c1 | -12 | 7 | 1 | 24* | 5 | 7
NCCSC1CC(=O)N(c2ccc(F)cc2)C1=O (centres undefined) | -2 | 1 | 2 | 19 | 0 | 0
CCC(O)(c1ccc(NC(=O)OC(C)(C)C)cc1)c1cc(OC)cc(OC)c1 (centres undefined) | . | . | -29 | 2 | . | 5
CCCCN(C)CCn1c(=S)[nH]c2ccc(N3CCOCC3)cc2c1=O | -7 | -7 | -4 | 24* | 4 | -5
C=CCn1c(SCC(C)=O)nc2sc3c(c2c1=O)CCC3 | 5 | 2 | -9 | -2 | 2 | 3
COC(=O)c1ccc(S(=O)(=O)N2CCC(NC(=O)COc3ccc(F)cc3)CC2)cc1 | . | . | -3 | -1 | . | -1
C#CCOCCOCCOCCNc1nc(N2CCN(C(=O)CCCCCCCCCCNC(=O)[C@H](CO)n3cc(CCCSC)nn3)CC2)nc(N2CCN(C(=O)CCCCCCCCCCNC(=O)[C@H](CCCN=C(N)N)n3cc(C[C@@H](C)CC)nn3)CC2)n1 | 72* | . | . | . | -89 | .
CCCCCCNC(=O)C1CSCCS(=O)(=O)N1Cc1ccc(OC)cc1 (centres undefined) | . | . | 2 | -2 | . | 0
NC(N)=N/N=C/c1ccc(OCc2ccccc2)c(OCc2ccccc2)c1 | 0 | -8 | 20 | 4 | -41 | 25*
CCn1c(SCC(=O)Nc2sc3c(c2C(N)=O)CCC(C)C3)nnc1-c1ccco1 (centres undefined) | -11 | 5 | 5 | 22* | -10 | -10
Cc1ccc(C(C[N+](=O)[O-])Sc2ccc(N)cc2)cc1 (centres undefined) | -6 | -9 | 2 | 67* | -10 | 3
CCCCCNC(=O)C(c1ccc(C(F)(F)F)cc1)n1c(=O)c(-c2ccco2)nc2ccccc21 (centres undefined) | . | -4 | -25 | 25* | . | -5
COc1ccc(NS(=O)(=O)c2cccc(C(=O)N/N=C/c3cn(-c4ccccc4)nc3-c3ccccc3)c2)cc1 | -12 | 0 | -1 | 1 | -5 | -12
